Insulin prom up: MIN6 insulin promoter up-regulation; AID 1625; actives 0.3% (n = 190,000); MIN6 insulin promoter-GFP reporter, high-content imaging; hits give high values; z-score at 5 µM;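 active = z-score above 3 at 5 µM with at least 500 cells counted in the well; inconclusive = wells under 500 cells, flagged as cytotoxic or low count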
Furin inh: human furin inhibition | P09958 | purified furin, fluorogenic substrate cleavage | inhibition, % at 20 µM or 30 µM | actives 0.061% (n = 220,000) | AID 463115; in the data active = inhibition above about 25%
Target sequence (P09958 108-714 limits assumed): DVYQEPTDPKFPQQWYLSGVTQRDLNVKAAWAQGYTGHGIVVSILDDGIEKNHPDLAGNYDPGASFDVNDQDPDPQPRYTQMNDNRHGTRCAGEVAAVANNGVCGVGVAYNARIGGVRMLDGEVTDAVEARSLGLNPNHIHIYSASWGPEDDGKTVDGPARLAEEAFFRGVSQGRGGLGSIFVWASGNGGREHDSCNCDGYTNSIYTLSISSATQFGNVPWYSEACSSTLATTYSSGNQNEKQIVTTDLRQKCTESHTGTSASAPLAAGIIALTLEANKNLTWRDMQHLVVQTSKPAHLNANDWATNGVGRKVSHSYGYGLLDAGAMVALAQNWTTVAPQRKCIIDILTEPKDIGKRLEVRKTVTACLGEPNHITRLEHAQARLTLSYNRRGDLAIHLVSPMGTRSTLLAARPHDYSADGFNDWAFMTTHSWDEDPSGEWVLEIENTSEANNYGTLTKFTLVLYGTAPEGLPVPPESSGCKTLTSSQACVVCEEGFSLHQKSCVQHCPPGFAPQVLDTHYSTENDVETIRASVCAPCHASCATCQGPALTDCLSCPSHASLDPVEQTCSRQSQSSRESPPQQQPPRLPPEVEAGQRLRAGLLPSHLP
Autophagy HCS: alters autophagy in cells. actives 0.98% (n = 190,000). calls only at 10 µM (by protocol). MEF GFP-LC3 puncta imaging; test concentration mostly 10 µM;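 active = percentage of spot-positive cells more than 3 SD above its plate mean, without a fluorescence outlier flag or 80% toxicity; inconclusive = no clear call, values can overlap the other calls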
HSV replic up: HSV replication enhancement; actives 0.005% (n = 220,000); maximum fold increase; HSV replication augmentation in cells, fold increase; in the data active = maximum fold increase above about 1.5; inconclusive = no clear call, values can overlap the other calls; tested in PC3 cells
Dynein cargo inh: blocks dynein driven cargo transport along microtubules. actives 0.47% (n = 220,000). 3617.4 mouse cells, GR-EGFP nuclear translocation imaging; test concentration mostly 20 µM; stimulated with dexamethasone, 1 µM; hits give low values. AID 1381. z-score, hits read low;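 active = plate z-score of nuclear minus cytoplasmic receptor signal below a set negative limit, without overly bright fluorescence or cell loss, cut at about -3.5 in these data, passing the limit was not always enough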;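 note: z-score of nuclear minus cytoplasmic ring GR-EGFP intensity difference per well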
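medium = tetracycline-free induction medium containing charcoal-stripped FBS | probe or stimulus = dexamethasone, 1.0 µM final | timing = 48 h induction, then 1 h compound, then 30 min agonist, 37 °C | detection = automated 10x imaging of fixed Hoechst-stained cells | read-out basis = nuclear versus cytoplasmic GR-EGFP signal, averaged per well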
INS promoter inh: TRM-6 insulin promoter activity inhibition. inhibition, % at 2 µM. AID 1273. TRM-6 cells (human fetal islet line), insulin promoter-eGFP reporter, imaging; reporter expression induced with tamoxifen. actives 0.9% (n = 130,000);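 active = inhibition above the mean plus 3 SD, with well images judged a real hit on visual review, cut at about 60% in these data, passing the limit was not always enough; inconclusive = inhibition over the cutoff but images rejected on review; inactive = inhibition not above the cutoff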
Hits are given with their value; i = inactive; ? = inconclusive; nt = not tested or not shown; + = active, no number. Most compounds without a hit are left out; they make up all but 2% or so of the library.

SMILES	Insulin prom up	Furin inh	Autophagy HCS	HSV replic up	Dynein cargo inh	INS promoter inh
CCCCOc1ccc(-c2ncc(Cl)cn2)cc1	i	27.5	i	i	i	i
CC(C)CC(c1nnnn1CCc1ccccc1)N1CCC(C(N)=O)CC1 (stereo not given)	nt	i	i	i	i	100.0
COc1ccc(CNC(=O)CN(C2CCCCC2)S(C)(=O)=O)cc1	i	i	i	i	i	i
CCOC(=O)COc1ccc(C(=O)NC2CCCCC2)cc1	4.25	i	i	i	i	i
CCCCN1CC[C@H]2C=CC[C@@H](C(=O)NCCc3ccccc3)[C@H]2C1=O	nt	nt	nt	i	nt	nt
COc1ccc(-c2csc(/C(C#N)=C/Nc3ccc4c(c3)OCCO4)n2)cc1	i	i	i	i	i	i
COCCN1C(=O)/C(=C/c2ccc(N3CCCC3)cc2C)SC1=S	nt	i	+	?	i	i
O=C(Nc1nc(-c2cccs2)c(-c2cccs2)s1)C1CCCC1	i	i	i	i	i	i
O=C(C1=NN(c2ccccc2)C2C(=O)N(c3cccc(Cl)c3)C(=O)C12)c1ccccc1 (stereo not given)	3.17	i	i	?	i	i
CCOC(=O)c1cc(CC)sc1NC(=O)c1cc([N+](=O)[O-])ccc1N1CCOCC1	i	i	+	i	i	nt
CCOC(=O)c1[nH]c(C)c(C(=O)OCC)c1C	i	i	i	i	i	nt
Cc1ccc(C(=O)NC2CCCCC2)cc1	i	i	i	nt	i	i
CN1CCN(CC(O)(c2ccc(Cl)cc2)c2ccc(Cl)cc2)CC1	i	i	+	i	i	nt
NS(=O)(=O)c1ccc(NC(=O)COc2ccc(C(=O)c3ccc(F)cc3)cc2)cc1	i	i	nt	i	i	nt
O=C(Nc1nnc(C2=COCCO2)o1)c1ccc(S(=O)(=O)N2CCCCC2)cc1	nt	i	i	i	i	nt
COC(=O)c1[nH]c2ccccc2c1NC(=O)C(C)N1CC(C)OC(C)C1 (stereo not given)	i	i	nt	i	i	nt
Cc1nn(C)c(C)c1NC(=O)c1ccnn1C	i	i	i	i	i	72
Cc1nc2ccccc2c(=O)n1NC(=O)CCC(=O)O	i	i	i	i	i	i
Cc1ccc(S(=O)(=O)/N=C2/C=C(Sc3ncn[nH]3)C(=O)c3ccccc32)cc1	i	i	i	i	-3.7	i
CCOC(=O)/C(=N\Nc1ccc(C(C)=O)cc1)c1csc(Nc2ccccc2)n1	i	i	+	i	i	i
O=C(O)c1ccccc1C(=O)c1ccc2c(c1)N(Cc1ccc(Cl)c(Cl)c1)C(=O)CO2	i	i	i	i	i	i
O=c1c2ccccc2c(C=Nc2ccccc2O)c(O)n1-c1nccs1	4.35	i	nt	?	i	nt
CC12CCC(C(=O)N(CSC(=S)N/N=C\c3ccccc3)C1=O)C2(C)C (stereo not given)	nt	i	i	nt	i	75.9
O=C1C=CC(=O)N1CCCCCCN1C(=O)C=CC1=O	i	i	i	i	-4.01	nt
O=[N+]([O-])c1cccc(Cl)c1NCCNS(=O)(=O)c1ccc(Cl)cc1	i	i	i	i	i	nt
SMILES	Insulin prom up	Furin inh	Autophagy HCS	HSV replic up	Dynein cargo inh	INS promoter inh
Cc1ccc2nc(/C(C#N)=C\c3ccc([N+](=O)[O-])o3)[nH]c2c1	?	i	+	nt	i	nt
CCNc1sc(C(=O)OCC)c(N)c1C#N	i	i	i	i	i	i
COc1cc2c(cc1O)CC[C@@H]1[C@@H]2CC[C@]2(C)[C@@H](O)CC[C@@H]12	i	nt	nt	i	nt	nt
O=[N+]([O-])c1ccc(Cl)cc1Sc1nc2ccccc2o1	nt	i	+	i	i	i
O=C(Nc1nnc(SCC(=O)N2CCCCC2)s1)C1CCCCC1	nt	i	i	i	i	73
O=C(CN1CCN(Cc2ccccc2)CC1)N/N=C/c1c[nH]c2ccccc12	i	i	i	i	i	i
COc1ccc(/C=C/C(=O)c2ccc(O)cc2)cc1COc1ccc(F)cc1	i	i	i	i	i	i
CC(C)C1C(C#N)=C(N)Oc2n[nH]c(-c3ccc4ccccc4c3)c21 (stereo not given)	nt	i	+	i	i	i
C#CCSc1nccc(-c2nn(-c3ccc(C)cc3)ccc2=O)n1	i	i	i	i	i	nt
CCCCn1c(C)nc2c(=O)n(C)c(=O)[nH]c21	i	i	i	i	i	72.7
CC(=O)Nc1sc(N)nc1-c1ccccc1	i	i	+	i	i	nt
O=C1c2ccccc2C(=O)N1c1ccc(-c2nc3ccccc3o2)cc1	i	i	+	i	i	nt
N#Cc1c(N(CCO)CCO)nc(N)c2c(N)nc3c(c12)CC(=O)N3CC1CCCO1 (stereo not given)	i	i	nt	i	i	nt
Cc1cc(=O)[nH]c2c(C)c(N)ccc12	i	i	i	i	i	i
Cc1ccccc1N=Cc1c(O)n(-c2nccs2)c(=O)c2ccccc12	i	i	i	i	i	i
Nc1nc(-c2ccc(Cl)cc2)c(N=Nc2ccc(S(=O)(=O)N3CCOCC3)cc2)s1	3.8	i	i	i	i	i
COc1ccc(Cn2nnnc2C(c2cccs2)N2CCOCC2)cc1 (stereo not given)	i	i	i	i	i	100.0
COc1cc(CNCc2cccnc2)ccc1OCc1ccccc1	i	i	+	i	i	i
C/C(=N\NC(=O)c1cc(C(C)C)[nH]n1)c1ccco1	i	i	+	i	i	i
CC(=O)Nc1ccc(C(=O)OCC(=O)N(Cc2ccccc2)C(C)(C)C)cc1	i	i	i	i	i	i
CC(=O)Nc1ccc2c(c1)nc1n2CCSC1	nt	i	i	i	i	i
O=C(O)c1ccc(-c2nc3ccccc3[nH]2)cc1	i	i	i	i	i	nt
Cc1ccc(S(=O)(=O)/N=C2/C=C(Sc3ncn[nH]3)C(=O)c3ccccc32)c(C)c1	i	i	i	i	-3.6	i
COc1cc(/C=N/NC(=O)c2ccc(-n3cccc3)cc2)ccc1O	i	i	i	i	i	71.4
O=C(CN1CCN(c2ccc(O)cc2)CC1)Nc1cc([N+](=O)[O-])ccc1Cl	i	i	+	i	i	nt
SMILES	Insulin prom up	Furin inh	Autophagy HCS	HSV replic up	Dynein cargo inh	INS promoter inh
Cc1c(C(=O)Nc2cccc(Cl)c2)c2ccccn2c1CCc1ccncc1	i	i	+	i	i	nt
Cc1ccc(Cn2c(=N)n(CC(=O)c3ccccc3)c3ccccc32)cc1	i	i	+	i	i	nt
COc1ccc2nc(/C(C#N)=C\c3ccc(Oc4ccc([N+](=O)[O-])cn4)cc3)[nH]c2c1	i	i	+	i	i	i
CCCCn1c(O)c(/C=C/C=C/C=Nc2ccccc2)sc1=S	4.72	i	i	i	i	i
CC(C)c1ccc2[nH]c(O)c(N=NC(=S)NCCc3ccccc3)c2c1	i	i	i	i	i	nt
O=C(Oc1ccc(NC2=C(Cl)C(=O)c3ccccc3C2=O)cc1)c1ccc([N+](=O)[O-])cc1	i	i	i	i	i	62.5
CCCn1c(CN(C)Cc2ccccc2)nc2c1c(=O)n(C)c(=O)n2C	i	i	i	i	i	i
COc1cccc(OCCCn2cc(/C=C3/C(=N)N4C=C(C)SC4=NC3=O)c3ccccc32)c1	i	i	i	i	i	i

Screening data deposited in PubChem BioAssay by several laboratories.
